By IC50 is commonly meant the concentration that inhibits the measured activity by half. Low readings indicate higher potency, high ones lower potency. By inhibition is commonly meant the drop in the measured response relative to a control, in per cent.

This is an account of results in ChEMBL document CHEMBL4145462, “Nitrogen-containing ecdysteroid derivatives vs. multi-drug resistance in cancer: Preparation and antitumor activity of oximes, oxime ethers and a lactam” (Eur J Med Chem, 2018).

T1 sequence (P08183 whole entry): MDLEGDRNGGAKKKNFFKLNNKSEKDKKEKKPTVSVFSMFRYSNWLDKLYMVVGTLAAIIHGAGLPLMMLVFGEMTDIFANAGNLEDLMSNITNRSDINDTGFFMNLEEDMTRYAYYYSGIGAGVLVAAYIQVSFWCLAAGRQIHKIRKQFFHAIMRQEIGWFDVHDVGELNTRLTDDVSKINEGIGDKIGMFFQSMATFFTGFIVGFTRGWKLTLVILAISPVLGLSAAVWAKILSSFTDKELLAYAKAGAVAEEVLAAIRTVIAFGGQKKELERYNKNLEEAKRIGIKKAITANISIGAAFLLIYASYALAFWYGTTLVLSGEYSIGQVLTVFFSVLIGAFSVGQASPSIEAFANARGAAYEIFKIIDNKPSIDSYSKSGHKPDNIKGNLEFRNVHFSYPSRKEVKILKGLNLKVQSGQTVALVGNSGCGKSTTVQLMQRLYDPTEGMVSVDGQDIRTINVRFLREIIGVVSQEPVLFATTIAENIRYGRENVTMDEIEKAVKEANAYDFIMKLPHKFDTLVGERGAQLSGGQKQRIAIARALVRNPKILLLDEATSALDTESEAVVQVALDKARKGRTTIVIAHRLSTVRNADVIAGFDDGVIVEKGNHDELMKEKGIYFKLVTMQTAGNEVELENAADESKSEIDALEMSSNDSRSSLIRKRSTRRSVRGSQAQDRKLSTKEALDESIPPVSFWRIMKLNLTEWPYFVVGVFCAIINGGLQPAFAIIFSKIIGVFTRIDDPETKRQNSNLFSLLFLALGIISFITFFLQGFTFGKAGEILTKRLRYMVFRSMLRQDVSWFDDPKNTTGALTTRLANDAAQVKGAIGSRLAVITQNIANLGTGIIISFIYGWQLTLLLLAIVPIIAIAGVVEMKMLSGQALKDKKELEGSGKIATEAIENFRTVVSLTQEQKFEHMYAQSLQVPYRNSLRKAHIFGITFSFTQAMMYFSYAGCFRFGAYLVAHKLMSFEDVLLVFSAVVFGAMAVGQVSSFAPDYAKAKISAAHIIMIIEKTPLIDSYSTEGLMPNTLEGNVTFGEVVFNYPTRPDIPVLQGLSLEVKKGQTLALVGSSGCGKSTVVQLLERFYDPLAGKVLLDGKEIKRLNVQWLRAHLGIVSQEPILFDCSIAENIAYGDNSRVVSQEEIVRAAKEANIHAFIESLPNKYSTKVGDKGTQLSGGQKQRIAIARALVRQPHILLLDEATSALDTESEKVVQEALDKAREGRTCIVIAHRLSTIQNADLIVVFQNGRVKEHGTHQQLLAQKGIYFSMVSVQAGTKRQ

One series relates to HeLa. The experiment in a line: Antiproliferative activity against human HeLa cells after 72 hrs by MTT assay.
Details: not given
Type of series: functional, cell-based. The method, boiled down: (§1)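 Cells grown in MEM with 10% FCS, 1% non-essential amino acids and 1% penicillin-streptomycin. Seeded at 5000 cells/well, exposed to 0.1–30.0 µM compound for 72 h. MTT (5 mg/ml solution) was then added for 4 h, formazan dissolved in DMSO, and absorbance read at 545 nm. Cisplatin served as positive control. IC50 came from sigmoidal dose–response fits (log inhibitor vs normalized response, variable slope).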
For the compound `CC(C)(O)CC[C@H]1OC(C)(C)O[C@]1(C)[C@H]1CC=C2C3=CC(=O)N[C@@H]4C[C@H]5OC(C)(C)O[C@H]5C[C@]4(C)[C@H]3CC[C@@]21C`, the IC50 is over 30 µM.

The subject of a further series is SiHa. The series can be described thus: Antiproliferative activity against human SiHa cells after 72 hrs by MTT assay. Type of series: functional, cell-based.
Details: not given
The method, boiled down: as §1
Turning to `CC(C)(O)CC[C@H]1OC(C)(C)O[C@]1(C)[C@H]1CC=C2C3=CC(=O)N[C@@H]4C[C@H]5OC(C)(C)O[C@H]5C[C@]4(C)[C@H]3CC[C@@]21C`, the IC50 was over 30 µM.

In a further series the test system is MDA-MB-231. The experiment in a line: Antiproliferative activity against human MDA-MB-231 cells after 72 hrs by MTT assay. It counts as functional, cell-based. Conditions: MDA-MB-231, 72 h. The method, boiled down: as §1
(In general: Formazan colour is commonly taken as a measure of viable cells.)
As to `CC(C)(O)CC[C@H]1OC(C)(C)O[C@]1(C)[C@H]1CC=C2C3=CC(=O)N[C@@H]4C[C@H]5OC(C)(C)O[C@H]5C[C@]4(C)[C@H]3CC[C@@]21C`, the IC50 was over 30 µM.

Another series deals with MCF7. The series can be described thus: Antiproliferative activity against human MCF7 cells after 72 hrs by MTT assay. It counts as functional, cell-based. The settings on record: MCF7, 72 h. The method, boiled down: as §1
On to `CC(C)(O)CC[C@H]1OC(C)(C)O[C@]1(C)[C@H]1CC=C2C3=CC(=O)N[C@@H]4C[C@H]5OC(C)(C)O[C@H]5C[C@]4(C)[C@H]3CC[C@@]21C`, for which the IC50 was over 30 µM.

System in the next series: not listed separately
The experiment in a line: Cytotoxicity against mouse L5178 cells after 48 hrs by MTT assay. Type of series: functional, cell-based. The settings on record: L5178, 48 h. The method, boiled down:
(§2)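 Parental mouse lymphoma L5178 and the MDR line made by pHa MDR1/A retrovirus transfection, selected with 60 µg/L colchicine. Grown in McCoy's 5A with horse serum at 37°C, 5% CO2. 5 x 10^4 cells/well, serial compound dilutions, 48 h. MTT added to 0.5 mg/mL final for 4 h, then 10% SDS in 0.01 M HCl overnight, OD read at 540 and 630 nm. IC50 taken as median cytotoxic activity (Dm) from control lanes of checkerboard plates, n=2.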
In turn, `CC(C)(O)CC[C@H]1OC(C)(C)O[C@]1(C)[C@H]1CC=C2C3=CC(=O)N[C@@H]4C[C@H]5OC(C)(C)O[C@H]5C[C@]4(C)[C@H]3CC[C@@]21C` displayed an IC50 of 63.4 µM.

System in another series: not listed separately
The series can be described thus: Cytotoxicity against mouse L5178 cells expressing human ABCB1 after 48 hrs by MTT assay. It counts as functional, cell-based. Conditions: L5178, 48 h. The method, boiled down:
as §2
Compound `CC(C)(O)CC[C@H]1OC(C)(C)O[C@]1(C)[C@H]1CC=C2C3=CC(=O)N[C@@H]4C[C@H]5OC(C)(C)O[C@H]5C[C@]4(C)[C@H]3CC[C@@]21C` displayed an IC50 of 72.4 µM.

The next series concerns the target T1, ABCB1 (P-glycoprotein) (Homo sapiens, UniProt P08183). The experiment in a line: Inhibition of human ABCB1 expressed in mouse L5178 cells assessed as increase in rhodamine-123 accumulation at 2 uM after 10 mins by flow cytometric analysis relative to control. The settings on record: mouse L5178 cells expressing human ABCB1, probe rhodamine-123. It counts as cell-based. The method, boiled down: (§3)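 Cells at 2 × 10^6/mL were preincubated 10 min with compound. Rhodamine 123 then added to 5.2 µM final, 20 min at 37 °C. Cells washed twice in PBS, resuspended and read by flow cytometry. Percent inhibition was scaled between MDR-cell accumulation (0%) and parental L5178 accumulation (100%). Controls: 100 nM tariquidar (positive) and 2% DMSO (negative).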
(In general: In flow cytometry, cells or beads pass a laser one at a time.)
`CC(C)(O)CC[C@H]1OC(C)(C)O[C@]1(C)[C@H]1CC=C2C3=CC(=O)N[C@@H]4C[C@H]5OC(C)(C)O[C@H]5C[C@]4(C)[C@H]3CC[C@@]21C`: the inhibition at 10 min, 2 µM amounted to 1.16%.

The next series concerns the target T1, ABCB1 (P-glycoprotein). The series can be described thus: Inhibition of human ABCB1 expressed in mouse L5178 cells assessed as increase in rhodamine-123 accumulation at 20 uM after 10 mins by flow cytometric analysis relative to control. Conditions: mouse L5178 cells expressing human ABCB1, probe rhodamine-123. Type of series: cell-based. The method, boiled down:
as §3
On to `CC(C)(O)CC[C@H]1OC(C)(C)O[C@]1(C)[C@H]1CC=C2C3=CC(=O)N[C@@H]4C[C@H]5OC(C)(C)O[C@H]5C[C@]4(C)[C@H]3CC[C@@]21C`, for which the inhibition at 10 min, 20 µM was 4.27%.

System in a further series: not listed separately
The series can be described thus: Synergistic cytotoxicity against mouse L5178 cells assessed as combination index at ED50 using 150:1 test compound to doxorubicin ratio after 48 hrs by MTT-based checkerboard microplate method.
Details: not given
Type of series: functional. The method, boiled down:
(§4)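 Checkerboard microplate combinations of compound with doxorubicin at constant molar ratios. 5 × 10^4 cells/well in McCoy's 5A, 48 h at 37°C, 5% CO2. MTT added to 0.5 mg/mL final for 4 h, SDS/HCl overnight, OD read at 540 and 630 nm. Combination indices derived per ratio for 50%, 75% and 90% growth inhibition by median-effect analysis.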
As to `CC(C)(O)CC[C@H]1OC(C)(C)O[C@]1(C)[C@H]1CC=C2C3=CC(=O)N[C@@H]4C[C@H]5OC(C)(C)O[C@H]5C[C@]4(C)[C@H]3CC[C@@]21C`, the CI turned out to be 0.4.

System in a further series: not listed separately
The series can be described thus: Synergistic cytotoxicity against mouse L5178 cells expressing human ABCB1 assessed as combination index at ED50 using 15:1 test compound to doxorubicin ratio after 48 hrs by MTT-based checkerboard microplate method.
Details: not given
Type of series: functional. The method, boiled down:
as §4
As for `CC(C)(O)CC[C@H]1OC(C)(C)O[C@]1(C)[C@H]1CC=C2C3=CC(=O)N[C@@H]4C[C@H]5OC(C)(C)O[C@H]5C[C@]4(C)[C@H]3CC[C@@]21C`, the CI is 0.2.

System in a further series: not listed separately
The experiment in a line: Synergistic cytotoxicity against mouse L5178 cells assessed as combination index at ED75 using 150:1 test compound to doxorubicin ratio after 48 hrs by MTT-based checkerboard microplate method.
Details: not given
It counts as functional. The method, boiled down: as §4
On to `CC(C)(O)CC[C@H]1OC(C)(C)O[C@]1(C)[C@H]1CC=C2C3=CC(=O)N[C@@H]4C[C@H]5OC(C)(C)O[C@H]5C[C@]4(C)[C@H]3CC[C@@]21C`, for which the CI is 0.42.

System in the next series: not listed separately
The experiment in a line: Synergistic cytotoxicity against mouse L5178 cells assessed as combination index at ED90 using 150:1 test compound to doxorubicin ratio after 48 hrs by MTT-based checkerboard microplate method. It counts as functional.
Details: not given
The method, boiled down: as §4
`CC(C)(O)CC[C@H]1OC(C)(C)O[C@]1(C)[C@H]1CC=C2C3=CC(=O)N[C@@H]4C[C@H]5OC(C)(C)O[C@H]5C[C@]4(C)[C@H]3CC[C@@]21C`: the CI is on record as 0.46.

System in another series: not listed separately
The series can be described thus: Synergistic cytotoxicity against mouse L5178 cells expressing human ABCB1 assessed as combination index at ED75 using 15:1 test compound to doxorubicin ratio after 48 hrs by MTT-based checkerboard microplate method. Type of series: functional.
Details: not given
The method, boiled down:
as §4
In the case of `CC(C)(O)CC[C@H]1OC(C)(C)O[C@]1(C)[C@H]1CC=C2C3=CC(=O)N[C@@H]4C[C@H]5OC(C)(C)O[C@H]5C[C@]4(C)[C@H]3CC[C@@]21C`, the CI came out at 0.12.

System in a further series: not listed separately
The series can be described thus: Synergistic cytotoxicity against mouse L5178 cells expressing human ABCB1 assessed as combination index at ED90 using 15:1 test compound to doxorubicin ratio after 48 hrs by MTT-based checkerboard microplate method. It counts as functional.
Details: not given
The method, boiled down: as §4
For `CC(C)(O)CC[C@H]1OC(C)(C)O[C@]1(C)[C@H]1CC=C2C3=CC(=O)N[C@@H]4C[C@H]5OC(C)(C)O[C@H]5C[C@]4(C)[C@H]3CC[C@@]21C`, the CI was determined as 0.09.

System in a further series: not listed separately
The series can be described thus: Synergistic cytotoxicity against mouse L5178 cells expressing human ABCB1 assessed as combination index at ED50 using 30:1 test compound to doxorubicin ratio after 48 hrs by MTT-based checkerboard microplate method. Type of series: functional.
Details: not given
The method, boiled down:
as §4
As to `CC(C)(O)CC[C@H]1OC(C)(C)O[C@]1(C)[C@H]1CC=C2C3=CC(=O)N[C@@H]4C[C@H]5OC(C)(C)O[C@H]5C[C@]4(C)[C@H]3CC[C@@]21C`, the CI was determined as 0.18.

System in the next series: not listed separately
The series can be described thus: Synergistic cytotoxicity against mouse L5178 cells expressing human ABCB1 assessed as combination index at ED75 using 30:1 test compound to doxorubicin ratio after 48 hrs by MTT-based checkerboard microplate method. It counts as functional.
Details: not given
The method, boiled down:
as §4
`CC(C)(O)CC[C@H]1OC(C)(C)O[C@]1(C)[C@H]1CC=C2C3=CC(=O)N[C@@H]4C[C@H]5OC(C)(C)O[C@H]5C[C@]4(C)[C@H]3CC[C@@]21C`: the CI is on record as 0.13.

System in another series: not listed separately
The experiment in a line: Synergistic cytotoxicity against mouse L5178 cells expressing human ABCB1 assessed as combination index at ED90 using 30:1 test compound to doxorubicin ratio after 48 hrs by MTT-based checkerboard microplate method. It counts as functional.
Details: not given
The method, boiled down:
as §4
Turning to `CC(C)(O)CC[C@H]1OC(C)(C)O[C@]1(C)[C@H]1CC=C2C3=CC(=O)N[C@@H]4C[C@H]5OC(C)(C)O[C@H]5C[C@]4(C)[C@H]3CC[C@@]21C`, the CI worked out at 0.11.
